Bioassay records from PubChem.
Compounds with a hit are over-represented: about 3.5% of the library has one in this group of screens.
MrgX1 allo act = positive allosteric modulators of MrgX1, primary screen, HEK293 cells, Fluo-4 calcium flux; B-score at 10 µM; Mas-related G-protein coupled receptor member X1 (Homo sapiens), Q96LB2; hit rate 0.63% among 310,000; FDSS; stronger effect = higher value; AID 588675, 2011;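 active = plate-corrected calcium response at least 3 library SD above typical, normal starting fluorescence, not activating the receptor alone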;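 note: compound read alongside a low EC10 to EC30 dose of BAM8-22 agonist; peak minus trough fluorescence over baseline measured at the second addition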
Target sequence (Q96LB2 whole entry, looked up): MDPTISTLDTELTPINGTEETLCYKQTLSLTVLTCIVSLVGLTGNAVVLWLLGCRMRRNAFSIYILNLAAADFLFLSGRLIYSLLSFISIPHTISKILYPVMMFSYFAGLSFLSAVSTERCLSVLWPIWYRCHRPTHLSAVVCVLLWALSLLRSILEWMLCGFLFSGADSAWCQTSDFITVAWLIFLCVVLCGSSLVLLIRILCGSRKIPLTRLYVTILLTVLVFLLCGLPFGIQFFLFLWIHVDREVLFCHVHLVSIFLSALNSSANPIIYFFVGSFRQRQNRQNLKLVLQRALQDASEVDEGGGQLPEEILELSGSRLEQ
RGS4 block = RGS4 inhibitors, primary screen, cell-based, HEK293 M3R inducible RGS4, calcium flux; hit rate 0.45% among 310,000; Fluo-4 calcium flux; stronger effect = higher value; triggered by carbachol at its EC20; B-score at 10 µM; AID 463165, 2010;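 active = B-score, a plate-corrected calcium signal, over three deviations above library mean, with baseline fluorescence within five deviations of library mean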;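 note: RGS4 expression induced by doxycycline in cells with stable M3 receptor; B-score is computed from the integrated fluorescence ratio over baseline after carbachol; higher B-score means a larger calcium signal and so more RGS4 inhibition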
Target sequence (P49798 whole entry, looked up): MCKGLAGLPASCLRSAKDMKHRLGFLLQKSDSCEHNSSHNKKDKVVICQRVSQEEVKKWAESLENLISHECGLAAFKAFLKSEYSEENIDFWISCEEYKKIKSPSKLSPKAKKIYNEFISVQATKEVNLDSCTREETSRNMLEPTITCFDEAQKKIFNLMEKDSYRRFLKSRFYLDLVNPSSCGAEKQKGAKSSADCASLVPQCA
MrgX1 agonist = agonists of human MrgX1 receptor, primary screen, HEK293 cells, Fluo-4 calcium flux | Mas-related G-protein coupled receptor member X1 (Homo sapiens), Q96LB2 | Fluo-4 calcium fluorescence, agonist mode; stronger effect = higher value | B-score at 10 µM | hit rate 0.44% among 310,000 | AID 588627, 2011;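 active = calcium response B-score plate-corrected fluorescence ratio at least 3 library SD, with starting fluorescence B-score inside 5 SD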
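Material: HEK293 cells stably expressing human MrgX1 receptor | Quantity: 15,000 cells per well | Times: Cells plated overnight, dye loaded 0.5 h 37 °C, 0.5 h room temperature | Measured by: Kinetic Fluo-4 NW fluorescence of intracellular calcium | Control set: Positive and negative controls per plate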
MrgX1 antag = antagonists of human MrgX1 receptor, primary screen, HEK293 cells, Fluo-4 calcium flux; Mas-related G-protein coupled receptor member X1 (Homo sapiens), Q96LB2; BAM8-22 antagonism; stronger effect = lower value; B-score at 10 µM; hit rate 1.3% among 310,000; AID 588676, 2011;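 active = calcium-response B-score plate-corrected more than 3 library SD below zero, starting fluorescence within 5 deviations, no agonist response on first addition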;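 note: peak minus trough fluorescence over baseline after final BAM8-22 challenge near maximal dose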
RGS4 act = RGS4 potentiators or activators, primary screen, cell-based, HEK293 M3R inducible RGS4, calcium flux | carbachol calcium flux Fluo4; stronger effect = lower value | B-score at 10 µM | hit rate 0.92% among 310,000 | AID 463111, 2010;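 active = B-score of the integrated calcium signal more than 4 SD below the library mean, with starting fluorescence not abnormally high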;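 note: negative B-score means reduced calcium response which marks RGS4 activation or potentiation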
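Also added: carbachol at ECmax as muscarinic agonist stimulus; Assay system: HEK293 cells with stable M3R and inducible RGS4; Timing: overnight RGS4 induction, 30 min dye load 37 °C, 20 min compound RT; Measured by: Fluo4-AM (2 µM) calcium-flux fluorescence, kinetic read.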
MrgX1 PAM conf = MrgX1 positive allosteric modulators, duplicate retest, confirmation, HEK293 cells, Fluo-4 calcium flux; shares compounds with MrgX1 allo act; Fluo-4 calcium fluorescence, FDSS; AID 602413, 2012; hit rate 13% among 1,200; activation (ratio percentage), % at 10 µM;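 active = ratio at least 3 SD above the weak peptide control, stable starting fluorescence, no direct agonism earlier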;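 note: compound followed by low BAM8-22 agonist challenge near EC20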
MrgX1 antag conf = MrgX1 receptor antagonists, duplicate retest, confirmation, HEK293 cells, Fluo-4 calcium flux | remaining BAM8-22 calcium response % of control (stronger effect = lower value), % at 10 µM | shares compounds with MrgX1 antag | BAM8-22 calcium flux; stronger effect = lower value | hit rate 19% among 2,300;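 active = remaining agonist calcium response no higher than 100% minus 3 SD of agonist-only control wells, with starting fluorescence near control levels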;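 note: agonist BAM8-22 given at a near maximal EC90 to ECmax level; peak minus minimum fluorescence divided by baseline after agonist addition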
HEK293 Ca flux = nonspecific calcium signal in parental HEK293, confirmation, counter-screen for MrgX1 antagonist project, parental HEK293 cells, Fluo-4 calcium flux; hit rate 2% among 4,000; shares compounds with MrgX1 antag; fluorescence ratio F(max-min)/F0 at 10 µM; Fluo-4 calcium fluorescence, FDSS;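 active = duplicate-averaged calcium fluorescence ratio at least three times the standard deviation of buffer wells, a nonspecific response in parental cells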
HEK293 Ca counter = calcium response in parental HEK293 cells, primary screen, counter-screen for MrgX1 allosteric activator project, cell-based, Fluo-4 calcium flux, duplicate; AID 624114, 2012; hit rate 0.4% among 4,000; Fluo-4 fluorescence ratio; stronger effect = higher value; shares compounds with MrgX1 antag; fluorescence ratio F(max-min)/F0 at 10 µM;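 active = calcium fluorescence ratio, averaged over duplicates, at least 3 SD of the buffer-well ratio, meaning a nonspecific response in receptor-free cells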;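 note: untransfected parental HEK293 lacking MrgX1 used as counterscreen for MrgX1 allosteric activators; fluorescence change taken during the second addition on a kinetic imager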
HEK293 Ca cntr2 = calcium response in parental HEK293 cells, primary screen, counter-screen for MrgX1 agonist project, cell-based, Fluo-4 calcium flux, duplicate, agonist mode. shares compounds with MrgX1 antag. Fluo-4 calcium fluorescence (FDSS); stronger effect = higher value. fluorescence ratio F(max-min)/F0 at 10 µM. hit rate 8.7% among 4,000;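 active = calcium fluorescence ratio at least three times the spread of buffer wells, meaning a non-specific response in parental cells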
* marks the source's active call; other numbers are inactive results; i = inactive; nt = not tested or not shown.

SMILES	MrgX1 allo act	RGS4 block	MrgX1 agonist	MrgX1 antag	RGS4 act	MrgX1 PAM conf	HEK293 Ca flux	HEK293 Ca counter	HEK293 Ca cntr2	others
Cc1ccc(-c2cc(C(=O)NC3=NCCS3)c3ccccc3n2)cc1C	i	i	i	-4.92*	i	nt	i	i	i	MrgX1 antag conf=i
C=CCNC(=S)Nc1ccc(OC)c(S(=O)(=O)N2CCOCC2)c1	8.7*	i	i	i	i	i	i	i	i
O=C(N1CCCCC1)N1CCN(C(c2ccccc2)c2ccccc2)CC1	6.94*	i	i	i	i	i	i	i	i
COc1ccc(C(=O)C2CCCN(C(=O)CCC3=NNC(=O)CC3)C2)c(C)c1 (stereo not drawn)	i	i	i	i	i	nt	nt	nt	nt
CCC(C)(C)C1CCc2c(sc(NC(=O)c3ccccc3C(=O)O)c2C#N)C1 (stereo not drawn)	8.39*	i	i	-6.37*	i	i	i	i	56.6*	MrgX1 antag conf=i
CCc1cc(=O)[nH]c(SCc2cccnc2)n1	i	i	i	i	i	nt	nt	nt	nt
O=C(O)c1cccc(-n2nc(-c3ccc(Cl)c([N+](=O)[O-])c3)c3ccccc3c2=O)c1	i	i	i	i	i	nt	nt	nt	nt
CNC(=O)COC(=O)c1cc2c(s1)CCCC2	12*	i	i	i	i	i	i	i	i
CCN(C(=O)COC(=O)c1cccnc1SC)C1CCS(=O)(=O)C1 (stereo not drawn)	i	i	i	i	i	nt	nt	nt	nt
Cc1ccc(S(=O)(=O)N2CCOCC2)cc1NC(=O)Cn1ccsc1=N	i	i	i	i	i	nt	nt	nt	nt
COc1ccccc1CNC(=O)C1CCC(CNc2c(N3CCC(C)CC3)c(=O)c2=O)CC1 (stereo not drawn)	6.6*	i	i	i	i	i	i	i	i
O=C(CC1SCCNC1=O)Nc1ccc(F)c(Cl)c1 (stereo not drawn)	9.91*	i	i	i	i	i	i	i	i
Cc1ccnc(NC(=O)c2ccc(Cl)s2)c1	8.48*	i	i	i	i	i	i	i	i
CCC(NC(=O)c1cccc(Cn2cc([N+](=O)[O-])cn2)c1)c1ccc(C(C)C)cc1 (stereo not drawn)	i	i	i	i	i	nt	nt	nt	nt
Cc1nn(C)c(C)c1CN(Cc1nc(-c2cc(F)ccc2F)oc1C)C1CC1	i	i	i	i	i	nt	nt	nt	nt
Cc1ccc(-n2nnc3c(=O)oc4ccccc4c32)cc1	i	i	i	i	i	nt	nt	nt	nt
COc1nc(NC(=O)c2ccc(F)cc2)nc(OC)c1-c1ccccc1	8.15*	i	i	i	i	i	i	i	i
COc1cc(CNn2cn[nH]c2=S)cc(Cl)c1OCc1ccccc1	i	i	i	i	i	nt	nt	nt	nt
